Test results as given in ChEMBL document CHEMBL5154815, “A Series of Substituted Bis-Aminotriazines Are Activators of the Natriuretic Peptide Receptor C” (J Med Chem, 2022).
Active and inactive are the calls of the source. No cut-off for these calls is given here.

Columns and labels:
[1] = AUC (0 to infinity) in fasted C57BL/6 mouse at 10 mg/kg, po by LC-MS/MS analysis; assay type: ADME, organism-based; set-up: time infinity, dose 10 mg/kg, route po; conditions: in vivo
[2] = Clearance in fasted C57BL/6 mouse at 3 mg/kg, iv by LC-MS/MS analysis; assay type: ADME, organism-based; conditions: in vivo
[3] = target: T1, Atrial natriuretic peptide receptor 3 (Rattus norvegicus) (UniProt P41740); experiment: Agonist activity at NPRC in rat small mesenteric arteries assessed as inhibition of cANF4-23 induced vasorelaxation in presence of M372049 by Organ bath assay; assay type: tissue-based; conditions: Artery, filed as agonist
T1 sequence (whole entry): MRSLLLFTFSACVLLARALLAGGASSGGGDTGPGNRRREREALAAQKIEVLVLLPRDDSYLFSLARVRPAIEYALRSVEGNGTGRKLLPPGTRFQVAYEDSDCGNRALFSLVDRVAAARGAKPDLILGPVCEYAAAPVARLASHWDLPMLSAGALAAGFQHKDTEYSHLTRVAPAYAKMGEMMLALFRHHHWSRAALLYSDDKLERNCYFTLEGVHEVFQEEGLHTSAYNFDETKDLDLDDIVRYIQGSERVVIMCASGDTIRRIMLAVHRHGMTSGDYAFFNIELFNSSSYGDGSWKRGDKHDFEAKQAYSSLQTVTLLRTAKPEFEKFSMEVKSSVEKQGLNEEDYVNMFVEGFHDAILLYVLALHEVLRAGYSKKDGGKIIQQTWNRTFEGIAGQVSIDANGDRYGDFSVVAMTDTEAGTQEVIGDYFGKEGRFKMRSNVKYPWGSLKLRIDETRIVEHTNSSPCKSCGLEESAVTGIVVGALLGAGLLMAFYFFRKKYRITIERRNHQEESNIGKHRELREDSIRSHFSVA
Outline: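 Small mesenteric artery rings from male Wistar rats in classical tissue-bath pharmacology. Vessels were preincubated 15 min with M372049 10 μM or osteocrin 100 nM before the vasorelaxant response to test agents was assessed.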

[4] = target: T2, Atrial natriuretic peptide receptor 3 (Rattus norvegicus, UniProt P41740); experiment: Agonist activity at NPRC in rat small mesenteric arteries assessed as vasorelaxation preincubated with M372049 for 15 mins followed by compound treatment by Organ bath assay; assay type: tissue-based, Artery
T2 sequence (P41740 whole entry): T1 sequence (whole entry)

[5] = Protein binding in human plasma by equilibrium dialysis assay
[6] = target: T2, Atrial natriuretic peptide receptor 3; experiment: Agonist activity at NPRC in rat aorta assessed as vasorelaxation by Organ bath assay; assay type: tissue-based
[7] = target: T2, Atrial natriuretic peptide receptor 3; experiment: Agonist activity at NPRC in rat small mesenteric arteries assessed as vasorelaxation by Organ bath assay; assay type: tissue-based, Artery

## CC(=O)Nc1ccc(Nc2ncnc(NCCC(=O)OC(C)(C)C)n2)cc1
[1]
  AUC(0-inf): 653 ng·h/mL
[2]
  clearance: 112 mL/min/kg
[3]
  Activity: Active
[4]
  EC50: 8.64 µM
[5]
  PPB: 71%
[6]
  EC50: 15.5 µM
[7]
  EC50: 0.86 µM
